Results: ChEMBL document CHEMBL1124970, “New leupeptin analogues: synthesis and inhibition data” (J Med Chem, 1990)
pIC50: −log10 of the molar value. Where a SMILES comes first, the peptide text is derived from it. [ ]: non-standard residue; d: D form. The star is where a group is joined. Orn = NCCC[C@H](N)C(=O)O; Cbz = O=C(OCc1ccccc1)*

Experiments:
Kallikrein-1 = Kallikrein-1 (Homo sapiens, UniProt P06870); assay: Inhibition of Kallikrein proteolytic enzyme
Method in brief: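 Human urinary kallikrein (0.3 units/mL stock) at 37 °C in 0.46 M Tris pH 8.0 containing 0.0115 M NaCl, inhibitor in 1% DMSO/water. Benzoylarginine ethyl ester (0.5 mM stock) substrate, 2 min incubation, absorbance change at 253 nm over 10 min. Quadruplicate measurements at ≥5 inhibitor concentrations; IC50 read from % inhibition vs log inhibitor concentration.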

Serine protease 1 [1] = biological target: T1, Serine protease 1 (Homo sapiens, UniProt P07477); assay: Evaluated for the inhibition of trypsin.(no inhibition at 400 uM)
T1 sequence (P07477 whole entry): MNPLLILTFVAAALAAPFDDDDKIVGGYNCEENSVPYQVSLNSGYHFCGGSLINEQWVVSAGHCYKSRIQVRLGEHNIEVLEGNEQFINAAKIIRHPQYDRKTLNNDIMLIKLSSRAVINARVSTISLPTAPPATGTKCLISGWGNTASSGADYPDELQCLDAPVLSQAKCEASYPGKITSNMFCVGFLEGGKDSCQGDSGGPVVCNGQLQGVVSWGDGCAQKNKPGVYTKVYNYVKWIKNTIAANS
Method in brief: (§1)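 Trypsin (0.01 g/L stock in 0.001 N HCl) in 0.046 M Tris with 0.0115 M CaCl2, pH 8.1, inhibitor in 1% DMSO/water, 37 °C. Tosyl-L-arginine methyl ester (0.01 M stock) added, 2 min incubation, A247 change read over 10 min. Each inhibitor level run four times, five or more levels; IC50 from % inhibition plotted against log concentration.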

Plasminogen [2] = biological target: T2, Plasminogen (Rattus norvegicus, UniProt Q01177); assay: Inhibition of plasmin
T2 sequence (Q01177 97-581 limits assumed): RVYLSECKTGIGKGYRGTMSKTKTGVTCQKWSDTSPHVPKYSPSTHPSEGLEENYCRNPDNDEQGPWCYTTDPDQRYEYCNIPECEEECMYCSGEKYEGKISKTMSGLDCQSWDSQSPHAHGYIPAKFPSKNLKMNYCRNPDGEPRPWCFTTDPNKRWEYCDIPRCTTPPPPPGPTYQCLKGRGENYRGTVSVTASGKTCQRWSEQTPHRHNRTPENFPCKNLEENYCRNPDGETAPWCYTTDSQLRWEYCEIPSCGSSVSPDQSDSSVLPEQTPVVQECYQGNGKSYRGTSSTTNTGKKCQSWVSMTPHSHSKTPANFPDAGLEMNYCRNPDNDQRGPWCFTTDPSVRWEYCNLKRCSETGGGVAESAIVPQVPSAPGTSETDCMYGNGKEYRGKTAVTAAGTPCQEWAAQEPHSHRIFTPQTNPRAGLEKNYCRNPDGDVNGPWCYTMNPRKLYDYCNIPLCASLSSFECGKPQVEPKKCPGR
T2 sequence (Q01177 582-812 limits assumed): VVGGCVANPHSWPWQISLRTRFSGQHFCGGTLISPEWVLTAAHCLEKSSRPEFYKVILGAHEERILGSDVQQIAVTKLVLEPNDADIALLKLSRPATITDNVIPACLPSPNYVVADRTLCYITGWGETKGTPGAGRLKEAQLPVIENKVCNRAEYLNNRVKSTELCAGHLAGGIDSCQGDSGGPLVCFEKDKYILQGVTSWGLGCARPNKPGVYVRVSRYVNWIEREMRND
Method in brief: (§2)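 Plasmin (0.25 casein units/mL stock, in 50% glycerol/2 mM HCl with 5 g/L carbowax) in 0.5 M Tris pH 8.0 with 0.12 M NaCl, inhibitor added in 1% DMSO/water, 37 °C. D-Val-Leu-Lys p-nitroanilide (3.35 mM stock) added, 1 min incubation, then A405 change followed over 10 min. Four runs at ≥5 inhibitor concentrations; % inhibition vs log[I] gives IC50.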

Serine protease 1 [3] = biological target: T1, Serine protease 1; assay: Evaluated for the inhibition of trypsin; method in brief: as §1
Plasminogen [4] = biological target: T2, Plasminogen; assay: Evaluated for the inhibition of plasmin.( no inhibition at 400 uM); method in brief: as §2
Plasminogen [5] = biological target: T2, Plasminogen; assay: Evaluated for the inhibition of plasmin.(no inhibition at 400 uM); method in brief: as §2

Sequence of Kallikrein-1 (P06870 whole entry): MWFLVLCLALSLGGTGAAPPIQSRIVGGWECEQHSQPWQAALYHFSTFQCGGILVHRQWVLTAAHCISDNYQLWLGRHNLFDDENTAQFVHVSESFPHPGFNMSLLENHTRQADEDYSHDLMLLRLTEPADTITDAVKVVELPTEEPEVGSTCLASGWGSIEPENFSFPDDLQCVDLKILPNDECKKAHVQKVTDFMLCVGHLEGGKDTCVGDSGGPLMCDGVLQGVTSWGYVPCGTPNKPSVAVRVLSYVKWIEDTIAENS

Row | SMILES | pIC50 (Kallikrein-1) | pIC50 (Serine protease 1 [1]) | pIC50 (Plasminogen [2]) | pIC50 (Serine protease 1 [3]) | pIC50 (Plasminogen [4]) | pIC50 (Plasminogen [5])
1 | CC(C)C[C@H](NC(=O)[C@H](Cc1ccccc1)NC(=O)OCc1ccccc1)C(=O)N[C@H](C=O)CCCCN (Cbz-Phe-Leu-Lys-aldehyde) | 4.59 | < 3.40 | 5.05 | – | – | –
2 | CC(C)C[C@H](NC(=O)OCc1ccccc1)C(=O)N[C@@H](CC(C)C)C(=O)N[C@H](C=O)CCCCN (Cbz-Leu-Leu-Lys-aldehyde) | 4.72 | – | 3.74 | 3.71 | – | –
3 | CC(C)C[C@H](NC(=O)[C@H](Cc1ccccc1)NC(=O)OCc1ccccc1)C(=O)N[C@H](C=O)CCCN (Cbz-Phe-Leu-[Orn]-aldehyde) | 3.95 | < 3.40 | 3.62 | – | – | –
4 | CC(C)C[C@H](NC(=O)OCc1ccccc1)C(=O)N[C@@H](Cc1ccccc1)C(=O)N[C@H](C=O)CCCN (Cbz-Leu-Phe-[Orn]-aldehyde) | 4.08 | < 3.40 | – | – | < 3.40 | –
5 | CC(C)C[C@H](NC(=O)OCc1ccccc1)C(=O)N[C@@H](Cc1ccccc1)C(=O)N[C@H](C=O)CCCCN (Cbz-Leu-Phe-Lys-aldehyde) | 4.69 | < 3.40 | 4.33 | – | – | –
6 | CC(C)C[C@H](NC(=O)OCc1ccccc1)C(=O)N[C@@H](CC(C)C)C(=O)N[C@H](C=O)CCCN (Cbz-Leu-Leu-[Orn]-aldehyde) | 4.53 | < 3.40 | – | – | – | < 3.40
7 | CC(C)C[C@H](NC(=O)[C@H](Cc1ccccc1)NC(=O)OCc1ccccc1)C(=O)N[C@H](C=O)CCCN=C(N)N (Cbz-Phe-Leu-Arg-aldehyde) | 4.59 | – | 4.99 | 4.34 | – | –
8 | CC(C)C[C@H](NC(=O)OCc1ccccc1)C(=O)N[C@H](C(=O)N[C@H](C=O)CCCCN)C(C)C (Cbz-Leu-Val-Lys-aldehyde) | 4.83 | < 3.40 | 4.73 | – | – | –

More lines, in order of rising pIC50 (Kallikrein-1), values ahead:

Row | pIC50 (Kallikrein-1) | pIC50 (Serine protease 1 [1]) | pIC50 (Plasminogen [2]) | pIC50 (Serine protease 1 [3]) | pIC50 (Plasminogen [4]) | pIC50 (Plasminogen [5]) | SMILES
9 | 4.27 | < 3.40 | 3.36 | – | – | – | CC(C)C[C@H](NC(=O)OCc1ccccc1)C(=O)N[C@H](C(=O)N[C@H](C=O)CCCN)C(C)C (Cbz-Leu-Val-[Orn]-aldehyde)
10 | 4.44 | – | 3.89 | 3.79 | – | – | CC(C)C[C@H](NC(=O)OCc1ccccc1)C(=O)N[C@@H](CC(C)C)C(=O)N[C@H](C=O)CCCN=C(N)N
11 | 4.48 | – | 4.10 | 3.97 | – | – | CC(C)C[C@H](NC(=O)OCc1ccccc1)C(=O)N[C@@H](Cc1ccccc1)C(=O)N[C@H](C=O)CCCN=C(N)N (Cbz-Leu-Phe-Arg-aldehyde)
12 | 4.95 | – | 4.99 | 4.09 | – | – | CC(C)C[C@H](NC(=O)OCc1ccccc1)C(=O)N[C@H](C(=O)N[C@H](C=O)CCCN=C(N)N)C(C)C (Cbz-Leu-Val-Arg-aldehyde)
